# In the library only some 1.7% were active in any assay of this set; here they are far more common.
# PolyA inh: yeast polyadenylation inhibition | S. cerevisiae SKY197-pL101 polyadenylation reporter, beta-gal luminescence; efflux-impaired pdr1/pdr3 knockout yeast; score 100 = 6 SD above DMSO | activity score, % at 12 µM | 0.02% of 300,000 active | AID 1875;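 active = lowest replicate activity score at least 50, where 100 means six control SD above control mean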;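 note: yeast exposed to compound for 9 h at 30 °C; higher score means more reporter readthrough which indicates perturbed polyadenylation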
# VIM-2 inhibitor: inhibitors of Pseudomonas aeruginosa VIM-2 metallo-beta-lactamase | purified VIM-2, nitrocefin hydrolysis, epi-absorbance fluorescence | inhibition, % at 5.6 µM | AID 1527 | 0.89% of 290,000 active;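 active = inhibition above the mean of all tested compounds plus 3 SD, cutoff set per screening run, cut at about 7.5% in these data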;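 note: red hydrolysis product quenches plate fluorescence so inhibitors raise well fluorescence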
# IMP-1 inh: blocks Pseudomonas aeruginosa IMP-1 metallo-beta-lactamase; inhibition, % at 5.6 µM; 0.45% of 290,000 active; purified IMP-1, nitrocefin hydrolysis, epi-absorbance fluorescence;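 active = inhibition above the mean plus 3 SD of all compounds in the same screening run, cut at about 4.5% in these data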
#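 Material – recombinant IMP-1 enzyme, purified · Amount – IMP-1 0.2 nM before substrate addition · Medium – HEPES buffer pH 7.1 with ZnSO4 and Brij 35 · Timing – 25 °C, 15 min preincubation, 25 min reaction · Measured by – plate fluorescence quenching by hydrolysis product, ex 480/em 530 nm · Read-out – percent enzyme inhibition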
# procasp3 activ: procaspase-3 (human) activation. recombinant procaspase-3 D3A, Ac-DEVD-pNA absorbance 405 nm. activation, % at 8.5 µM. 0.11% of 330,000 active;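 active = activation above the mean of all tested compounds plus 3 SD, cut at about 21% in these data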
# Target sequence (P42574 whole entry D9A/D28A/D175A): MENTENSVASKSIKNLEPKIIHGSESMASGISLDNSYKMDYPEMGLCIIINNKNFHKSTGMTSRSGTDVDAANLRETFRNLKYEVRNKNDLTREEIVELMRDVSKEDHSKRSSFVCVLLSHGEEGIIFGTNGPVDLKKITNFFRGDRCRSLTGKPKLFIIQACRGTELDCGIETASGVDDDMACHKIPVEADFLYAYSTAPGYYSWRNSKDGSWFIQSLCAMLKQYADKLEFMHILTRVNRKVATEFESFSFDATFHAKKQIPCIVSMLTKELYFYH
#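 Technique: 405 nm absorbance of p-nitroaniline, reads at 0 and 120 min; Test system: Procaspase-3 D3A mutant; Incubation: 1 h enzyme-compound preincubation, then 2 h substrate reaction, 25 °C; Repeats: singlicate, each compound tested once; Benchmarks: low control DMSO wells, high control DMSO plus 5 µM PC-3 D3A.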
# Neddylation inh: blocks human cullin neddylation; AID 651699; P61081+Q13564; TR-FRET cullin neddylation, biochemical; calls only at 25 µM; 0.58% of 360,000 active; in the data active = inhibition above about 36%
# proCasp7 act: activates human procaspase-7, counter-screen for procaspase-3 activators | recombinant procaspase-7, Ac-DEVD-pNA absorbance 405 nm; D23A/D198A/D206A triple mutant, cannot self-cleave; scale: DMSO 0, 5 µM enzyme 100 | activation, % at 8.5 µM | 0.093% of 330,000 active | AID 463210;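 active = percent activation above the screen-wide mean plus 3 SD, cut at about 25% in these data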
# Target sequence (P55210 whole entry D23A/D198A/D206A): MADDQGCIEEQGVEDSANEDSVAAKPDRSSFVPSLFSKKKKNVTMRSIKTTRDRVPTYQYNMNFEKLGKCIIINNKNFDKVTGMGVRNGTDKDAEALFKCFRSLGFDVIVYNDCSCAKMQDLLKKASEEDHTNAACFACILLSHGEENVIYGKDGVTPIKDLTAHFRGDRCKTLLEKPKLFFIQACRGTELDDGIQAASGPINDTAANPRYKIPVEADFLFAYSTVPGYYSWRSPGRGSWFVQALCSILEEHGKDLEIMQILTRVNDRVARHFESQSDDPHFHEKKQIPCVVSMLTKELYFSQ
#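 buffer or medium = Zinc-free HEPES/NaCl buffer, pH 7.4 | material = Procaspase-7 triple mutant (PC-7 D3A) | input = 2 µM procaspase-7 mutant as dispensed | signal = Epi-absorbance of released pNA at 405 nm, two timepoints | timing = 1 h preincubation, 2 h reaction | replicates = singlicate compound testing | evaluation = % activation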
# Neddyl conf: cullin neddylation inhibition, confirmation. shares compounds with Neddylation inh. TR-FRET cullin neddylation biochemical assay. calls only at 25 µM. 13% of 1,800 active. AID 652217; in the data active = inhibition above about 40%;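 note: neddylation substrate is the cullin 1 ring ligase complex with SKP2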
# Calls only; – = inactive; ? = inconclusive; · = not tested or not shown; + = active, no number.
SMILES,PolyA inh,VIM-2 inhibitor,IMP-1 inh,procasp3 activ,Neddylation inh,proCasp7 act,Neddyl conf
CSc1nc(N)c2c3c(sc2n1)CN(C)CC3,–,–,–,–,+,–,–
CCOC(=O)c1cnc2c(cnn2C)c1NCc1ccc(OC)cc1,–,–,–,–,–,–,·
CCC(=O)Oc1ccc(C(=O)Nc2ccc3c(c2)C(=O)N(C2CCCCC2)C3=O)cc1,–,–,–,–,+,–,–
O=C(NCc1nnc2c3ccccc3c(-c3ccccc3)nn12)c1ccc(Cl)cc1,–,–,–,–,–,–,·
Cc1nn(C)cc1CN(C)C(=O)c1cc2nc(-c3ccco3)cc(C(F)(F)F)n2n1,–,–,–,–,+,–,+
CCOc1ccc(N(C(=O)c2snc(C(N)=O)c2N)C(C(=O)NCC2CCCO2)c2ccc(C)o2)cc1 (stereo unspecified),–,–,–,·,–,·,·
CCS(=O)(=O)N1CCN(S(=O)(=O)c2ccccc2[N+](=O)[O-])CC1,–,–,–,–,–,–,·
Cc1onc(-c2c(Cl)cccc2Cl)c1C(=O)N1CCN(c2ncccn2)CC1,–,–,–,–,–,–,·
COc1ccc(-c2c3c(cc(C)[n+]2[O-])oc2ccc(OC)cc23)cc1,–,–,–,–,–,–,·
Cc1ccc2nc(-c3ccc(NC(=O)COCC(=O)O)cc3)sc2c1,–,–,–,–,+,–,+
CN(C)c1ccnc2sc3c(SCc4ccc(Cl)cc4)ncnc3c12,–,–,–,–,–,–,·
CS(=O)(=O)Nc1ccc(C2=NN(C(=O)c3ccco3)C(c3ccccc3F)C2)cc1 (stereo unspecified),–,–,–,–,+,–,–
Cn1c(=O)[nH]c(=O)c2c1nc(N1CCCCC1)n2C/C=N/NC(=O)c1cc(Br)ccc1O,–,–,–,–,+,–,·
CCN1CCc2nc3sc(C(=O)Nc4cccnc4Cl)c(N)c3cc2C1,–,–,–,–,+,–,–
OCCCN=C1CCCc2c1[nH]c1ccc(Cl)cc21,–,–,–,–,+,–,–
CS(=O)(=O)N1CCN(CC(=O)NC2CCCCC2)CC1,–,–,–,–,–,–,·
N#C/C(=C\Nc1ccccn1)S(=O)(=O)c1ccc(Cl)cc1,–,–,–,–,–,–,·
C/C(=N\NC(=O)c1c(Cl)cnn1C)c1ccc(NC(=O)c2ccc(Br)o2)cc1,–,–,–,·,+,·,–
CCOc1ccc(C(=O)N/N=C/c2cccc3cccnc23)cc1,–,–,–,–,–,–,·
O=C(CSc1ccc(-c2ccccn2)nn1)c1ccc(F)cc1,?,–,–,–,–,–,·
Cc1cccc(NS(=O)(=O)c2cccs2)n1,–,–,–,–,+,–,–
CSc1ccccc1NC(=S)N/N=C/c1cccn1Cc1cccc(C)c1,–,–,–,–,–,–,·
Cc1ccn2cc(-c3ccc(NS(=O)(=O)c4ccccc4)cc3)nc2c1,–,–,–,–,–,–,·
COC(=O)c1ccc(CNC(=O)COC(=O)/C=C/c2cccc(OC)c2)cc1,·,·,·,·,+,·,–
COc1ccc(-c2nn(-c3ccccc3)cc2C(=O)O)cc1OC,–,–,–,–,·,–,·
SMILES,PolyA inh,VIM-2 inhibitor,IMP-1 inh,procasp3 activ,Neddylation inh,proCasp7 act,Neddyl conf
COCCCNC(=O)c1cccn2c(=O)c3cc4ccccc4cc3nc12,–,–,–,–,+,–,–
CCOc1ccc(-c2c(C(=O)N/N=C/c3c[nH]c4ccccc34)nnn2-c2nonc2N)cc1,–,–,–,–,+,–,–
Cc1ccc(S(=O)(=O)Nc2ccc(-c3cn4ccc(C)cc4n3)cc2)cc1,–,–,–,–,+,–,–
COc1ccc(/C=N/Nc2nc(-c3cccnc3)nc3ccccc23)c(OC)c1,–,–,–,–,+,–,+
CC[C@@H](C)[C@H](NC(=O)Cc1c(C)c2cc3c(C)coc3c(C)c2oc1=O)C(=O)O,–,–,–,–,·,–,·
COC(=O)c1ccc2nc(-c3ccc(F)cc3)c(Cc3ccccc3OC)n2c1,·,·,·,·,+,·,–
O=c1[nH]c(/C(Cl)=C/c2cccc(F)c2)nc2cc(C(F)(F)F)ccc12,–,–,–,–,+,–,–
Cc1c(C)n(CCCN(C)C)c2ncnc(Nc3ccccc3)c12,–,–,–,–,+,–,–
CC(=O)Nc1cc(-c2ccc(C(=O)N3CCOCC3)cc2)cn2c(-c3ccc(S(C)(=O)=O)cc3)cnc12,·,·,·,·,+,·,–
CC(C)n1ncc2c(C(=O)NCCOc3ccccc3F)cc(C3CC3)nc21,·,·,·,–,+,–,–
CCOc1ccc(NC(=O)CN(C)C(=O)c2sccc2-c2ccccc2)cc1OCC,·,·,·,·,–,·,·
COc1ccc(N2CCN(/C(=N\S(=O)(=O)c3ccc(C)cc3)Nc3nc(C)cc(C)n3)CC2)cc1,–,–,–,–,–,–,·
CCC(=O)Nc1cc(-c2nn(C)c(=O)c3ccccc23)ccc1N1CCCCC1,–,–,–,–,+,–,–
Cc1cc(=O)oc2cc(OC(C)C(=O)N3CCOCC3)c(Cl)cc12 (stereo unspecified),·,·,·,·,+,·,–
Cc1ccc2[nH]c(=O)cc(C(=O)OCC(=O)c3ccc(F)cc3)c2c1,–,–,–,–,–,–,·
CCCOc1cc(C)nc(-c2ccccc2O)n1,–,–,–,–,–,–,·
Cn1c(-c2sc3cc(C(F)(F)F)cnc3c2-c2ccccn2)n[nH]c1=S,–,–,–,–,–,–,·
CCN(CC)CCCN(Cc1cc2cc3c(cc2[nH]c1=O)OCO3)C(=S)NCCCN(C)C,–,–,–,–,+,–,–
Cc1cccc(-c2n[nH]c(=S)n2/N=C/C=C/c2ccco2)c1,–,–,–,–,+,–,–
CC(=O)c1ccc(N2CCN(C(=O)c3noc4c3CSc3ccccc3-4)CC2)cc1,–,–,–,–,–,–,·
COc1cc(C(=O)NC2CCN(C)CC2)ccc1Nc1ncc2c(n1)N(CCc1ccccc1)CCC(=O)N2C,·,·,·,·,+,·,–
COc1ccc(Oc2ccc(S(=O)(=O)N3CCCCC3)cc2S(=O)(=O)N2CCCCC2)cc1,–,–,–,–,–,–,·
Cc1ccccc1NC(=O)CSC(N)=O,–,–,–,–,–,–,·
Cc1cc(C)cc(N(C(=O)c2snc(C(N)=O)c2N)C(C(=O)NCC2CCCO2)c2cccs2)c1 (stereo unspecified),–,–,–,–,+,–,–
O=C(CN1c2cccc3cccc(c23)S1(=O)=O)Nc1ccc(F)c(F)c1F,·,·,·,–,+,–,–
CC1CCC(NC(=O)c2cccc(S(=O)(=O)N3CCN(C)CC3)c2)CC1 (stereo unspecified),–,·,·,–,–,–,·
